Values joined by “and” are separate entries in the source; they are usually repeats but may differ in a detail not shown here. Identical values can stand only once.
The compounds below were run on Fibroblast (assay: Multiplex assay against human fibroblast). Details: 12 h, 1 µM, compound concentration 1 uM.
Format: toxicity, cell-based
Procedure, shortened: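 Live cells carried four stains from seeding: Hoechst33342, BioTracker Green Microtubule Cytoskeleton Dye, MitoTracker Red and Annexin V Alexa Fluor 680. They were imaged on a CQ1 microscope at 37°C and 5% CO2 after compound addition. Using CellPathfinder machine-learning gating, cells were split into Hoechst high-intensity objects or normal cells, normal cells into healthy, pyknosed or fragmented nuclei, and pyknosed cells into mitotic or apoptotic; tubulin, mitochondrial-mass and membrane-permeability phenotypes are per cents of healthy-nucleus cells.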
For `COCCCN1CCC(NC(=O)c2cc(Cl)c(N)c3c2OCC3)CC1` [PRUCALOPRIDE], the “Population Apoptotic (%)” value was 33% and 48%, the “Population Fragmented Nuclei (%)” value was 20% and 31% and the “Population Healthy Nuclei (%)” value was 62% and 48%. The “Population Hoechst High Intensity Objects (%)” value was 3% and 4%, the “Population Membrane Permeable-Phenotype (%)” value was 0% and 5% and the “Population Mitochondria Different-Phenotype (%)” value was 3% and 8%. For the same compound, the “Population Mitotic Cells (%)” value was 66% and 52%, the “Population Normal (%)” value was 96% and 95% and the “Population Pyknosed Nuclei (%)” value was 16% and 20%. For the same compound, the “Population Tubulin-Different-Phenotype (%)” value was 30% and 51% and the “Total Cell Count” value was 132 and 130. For `N#Cc1cc(F)cc(-c2nc(-c3ccc(F)cn3)no2)c1`, the “Population Apoptotic (%)” value was 28% and 38%, the “Population Fragmented Nuclei (%)” value was 21% and 32% and the “Population Healthy Nuclei (%)” value was 63% and 37%. The “Population Hoechst High Intensity Objects (%)” value was 0% and 6%, the “Population Mitochondria Different-Phenotype (%)” value was 5% and 6% and the “Population Mitotic Cells (%)” value was 71% and 61%. The “Population Normal (%)” value was 100% and 93%, the “Population Pyknosed Nuclei (%)” value was 15% and 29% and the “Population Tubulin-Different-Phenotype (%)” value was 22% and 48%. The “Total Cell Count” value was 136 and 93.

Same assay, conditions: 12 h, 10 µM, compound concentration 10 uM
In the case of `COCCCN1CCC(NC(=O)c2cc(Cl)c(N)c3c2OCC3)CC1` [PRUCALOPRIDE], the “Population Apoptotic (%)” value is reported as 30% and 35%, the “Population Fragmented Nuclei (%)” value is reported as 12% and 28% and the “Population Healthy Nuclei (%)” value is reported as 66% and 46%. For the same compound, the “Population Hoechst High Intensity Objects (%)” value was 0% and 11%, the “Population Membrane Permeable-Phenotype (%)” value was 1% and 7% and the “Population Mitochondria Different-Phenotype (%)” value was 7% and 3%. For the same compound, the “Population Mitotic Cells (%)” value was 70% and 64%, the “Population Normal (%)” value was 99% and 88% and the “Population Pyknosed Nuclei (%)” value was 20% and 25%. The “Population Tubulin-Different-Phenotype (%)” value was 31% and 55% and the “Total Cell Count” value was 144 and 153. With `N#Cc1cc(F)cc(-c2nc(-c3ccc(F)cn3)no2)c1` the “Population Apoptotic (%)” value was 48% and 28%, the “Population Fragmented Nuclei (%)” value was 15% and 42% and the “Population Healthy Nuclei (%)” value was 67% and 32%. The “Population Hoechst High Intensity Objects (%)” value was 1% and 8%, the “Population Membrane Permeable-Phenotype (%)” value was 2% and 9% and the “Population Mitochondria Different-Phenotype (%)” value was 5% and 12%. For the same compound, the “Population Mitotic Cells (%)” value was 51% and 72%, the “Population Normal (%)” value was 98% and 91% and the “Population Pyknosed Nuclei (%)” value was 17% and 24%. For the same compound, the “Population Tubulin-Different-Phenotype (%)” value was 23% and 36% and the “Total Cell Count” value was 179 and 110.

Same assay, conditions: 24 h, 1 µM, compound concentration 1 uM
In the case of `COCCCN1CCC(NC(=O)c2cc(Cl)c(N)c3c2OCC3)CC1` [PRUCALOPRIDE], the “Population Apoptotic (%)” value is reported as 48% and 72%, the “Population Fragmented Nuclei (%)” value is reported as 20% and 36% and the “Population Healthy Nuclei (%)” value is reported as 57% and 49%. For the same compound, the “Population Hoechst High Intensity Objects (%)” value was 2% and 7%, the “Population Membrane Permeable-Phenotype (%)” value was 0% and 7% and the “Population Mitochondria Different-Phenotype (%)” value was 3% and 4%. For the same compound, the “Population Mitotic Cells (%)” value was 51% and 27%, the “Population Normal (%)” value was 97% and 92% and the “Population Pyknosed Nuclei (%)” value was 21% and 14%. The “Population Tubulin-Different-Phenotype (%)” value was 25% and 50% and the “Total Cell Count” value was 136 and 138. For `N#Cc1cc(F)cc(-c2nc(-c3ccc(F)cn3)no2)c1`, the “Population Apoptotic (%)” value was 40% and 27%, the “Population Fragmented Nuclei (%)” value was 19% and 39% and the “Population Healthy Nuclei (%)” value was 68% and 38%. The “Population Hoechst High Intensity Objects (%)” value was 2% and 7%, the “Population Mitochondria Different-Phenotype (%)” value was 3% and the “Population Mitotic Cells (%)” value was 60% and 72%. The “Population Normal (%)” value was 97% and 92%, the “Population Pyknosed Nuclei (%)” value was 11% and 22% and the “Total Cell Count” value was 131 and 88.

Same assay, conditions: 24 h, 10 µM, compound concentration 10 uM
`COCCCN1CCC(NC(=O)c2cc(Cl)c(N)c3c2OCC3)CC1` [PRUCALOPRIDE] was tested, and the “Population Apoptotic (%)” value was 63% and 30%, the “Population Fragmented Nuclei (%)” value was 10% and 24% and the “Population Healthy Nuclei (%)” value was 74% and 57%. For the same compound, the “Population Hoechst High Intensity Objects (%)” value was 6% and 5%, the “Population Membrane Permeable-Phenotype (%)” value was 1% and 11% and the “Population Mitochondria Different-Phenotype (%)” value was 6% and 3%. The “Population Mitotic Cells (%)” value was 36% and 69%, the “Population Normal (%)” value was 93% and 94% and the “Population Pyknosed Nuclei (%)” value was 15% and 18%. The “Population Tubulin-Different-Phenotype (%)” value was 30% and 56% and the “Total Cell Count” value was 128 and 148. For `N#Cc1cc(F)cc(-c2nc(-c3ccc(F)cn3)no2)c1`, the “Population Apoptotic (%)” value was 70% and 35%, the “Population Healthy Nuclei (%)” value was 70% and 33% and the “Population Hoechst High Intensity Objects (%)” value was 4% and 11%. For the same compound, the “Population Membrane Permeable-Phenotype (%)” value was 0% and 5%, the “Population Mitochondria Different-Phenotype (%)” value was 6% and 11% and the “Population Mitotic Cells (%)” value was 29% and 65%. The “Population Normal (%)” value was 95% and 88%, the “Population Pyknosed Nuclei (%)” value was 16% and 18% and the “Population Tubulin-Different-Phenotype (%)” value was 22% and 41%. The “Total Cell Count” value was 170 and 120.

Same assay, conditions: 48 h, 1 µM, compound concentration 1 uM
In the case of `COCCCN1CCC(NC(=O)c2cc(Cl)c(N)c3c2OCC3)CC1` [PRUCALOPRIDE], the “Population Apoptotic (%)” value is reported as 50%, the “Population Fragmented Nuclei (%)” value is reported as 25% and 36% and the “Population Healthy Nuclei (%)” value is reported as 60% and 49%. For the same compound, the “Population Hoechst High Intensity Objects (%)” value was 4% and 2%, the “Population Membrane Permeable-Phenotype (%)” value was 2% and 3% and the “Population Mitochondria Different-Phenotype (%)” value was 3% and 6%. For the same compound, the “Population Mitotic Cells (%)” value was 50%, the “Population Normal (%)” value was 95% and 97% and the “Population Pyknosed Nuclei (%)” value was 14% and 13%. For the same compound, the “Population Tubulin-Different-Phenotype (%)” value was 38% and 53% and the “Total Cell Count” value was 146 and 132. `N#Cc1cc(F)cc(-c2nc(-c3ccc(F)cn3)no2)c1` was tested, and the “Population Apoptotic (%)” value was 61% and 50%, the “Population Fragmented Nuclei (%)” value was 21% and 45% and the “Population Healthy Nuclei (%)” value was 68% and 32%. For the same compound, the “Population Hoechst High Intensity Objects (%)” value was 1% and 5%, the “Population Membrane Permeable-Phenotype (%)” value was 0% and 3% and the “Population Mitochondria Different-Phenotype (%)” value was 3% and 7%. For the same compound, the “Population Mitotic Cells (%)” value was 38% and 50%, the “Population Normal (%)” value was 98% and 94% and the “Population Pyknosed Nuclei (%)” value was 9% and 22%. For the same compound, the “Population Tubulin-Different-Phenotype (%)” value was 23% and 57% and the “Total Cell Count” value was 137 and 85.

Same assay, conditions: 48 h, 10 µM, compound concentration 10 uM
In the case of `COCCCN1CCC(NC(=O)c2cc(Cl)c(N)c3c2OCC3)CC1` [PRUCALOPRIDE], the “Population Apoptotic (%)” value is reported as 64% and 62%, the “Population Fragmented Nuclei (%)” value is reported as 22% and 34% and the “Population Healthy Nuclei (%)” value is reported as 66% and 48%. The “Population Hoechst High Intensity Objects (%)” value was 2% and 6%, the “Population Membrane Permeable-Phenotype (%)” value was 1% and 7% and the “Population Mitochondria Different-Phenotype (%)” value was 6% and 7%. For the same compound, the “Population Mitotic Cells (%)” value was 35% and 37%, the “Population Normal (%)” value was 97% and 93% and the “Population Pyknosed Nuclei (%)” value was 10% and 17%. For the same compound, the “Population Tubulin-Different-Phenotype (%)” value was 38% and 57% and the “Total Cell Count” value was 136 and 146. `N#Cc1cc(F)cc(-c2nc(-c3ccc(F)cn3)no2)c1` was tested, and the “Population Apoptotic (%)” value was 84% and 50%, the “Population Fragmented Nuclei (%)” value was 20% and 44% and the “Population Healthy Nuclei (%)” value was 63% and 38%. The “Population Hoechst High Intensity Objects (%)” value was 7% and 5%, the “Population Membrane Permeable-Phenotype (%)” value was 0% and 15% and the “Population Mitochondria Different-Phenotype (%)” value was 11% and 5%. The “Population Normal (%)” value was 92% and 94%, the “Population Pyknosed Nuclei (%)” value was 16% and 17% and the “Population Tubulin-Different-Phenotype (%)” value was 28% and 50%. For the same compound, the “Total Cell Count” value was 162 and 110.

Reference: ChEMBL document CHEMBL5724801, “EUbOPEN Chemogenomics Library - Multiplex” (2024)
